What is called Ki is a dissociation constant, usually derived from enzyme kinetics or from competition with a known ligand. One may read the Kd as a measure of binding affinity in units of concentration.

Entries after “also recorded” stand apart in the source; their conditions may differ.

One experiment has as its target mouse (His)6-CypC (Mus musculus, UniProt P30412). The experiment in a line: protease-free PPIase assay, CypC. In kind it is biochemical.
For a further experiment, the target named is Human CypB (Homo sapiens, UniProt P23284). Briefly: protease-free PPIase assay, CypB. In kind it is biochemical. The settings on record: up to a concentration of 30 μM.
Experiment [1] concerns RANTES-induced migration of mouse CD4+ T cells. Briefly: Boyden chamber chemotaxis assay, RANTES-induced. In kind it is cell-based. Conditions: 1 ng/ml mouse RANTES, activated mouse CD4+ T cells (data not shown).
The next experiment addresses FKBP12 (Homo sapiens, UniProt P62942). The experiment in a line: PPIase inhibition, FKBP12. In kind it is biochemical.
In experiment [2] the test system is CypA-induced chemotaxis of mouse CD4+ T cells. The experiment in a line: Boyden chamber chemotaxis assay, CypA-induced. The settings on record: 2 μM compound, 100 ng/ml CypA, activated mouse CD4+ T cells, 50 min. In kind it is cell-based. The method in brief:
(§1)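 Mouse spleen cells (3×10^6/well) stimulated overnight with ConA 10 μg/ml in Click's medium + 5% FCS, 37°C, 5% CO2; CD4+ T cells isolated by MACS negative depletion. 104 cells placed in upper wells of 48-well Boyden chamber (5-μm polycarbonate membrane). Lower wells: RPMI-1640 + 1% BSA with recombinant human CypA or recombinant CypB. Test compound added to top and bottom wells. 50 min, 37°C. Membrane Wright-Giemsa stained; chemotactic index = migrated cells/mean medium-alone.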

Experiment [3] concerns CypB-induced chemotaxis of mouse CD4+ T cells. The experiment in a line: Boyden chamber chemotaxis assay, CypB-induced. In kind it is cell-based. The settings on record: 2 μM compound, 200 ng/ml CypB, activated mouse CD4+ T cells, 50 min. The method in brief: as §1
Experiment [4] deals with T1, CypA (Homo sapiens, UniProt P62937). Briefly: isothermal titration calorimetry. In kind it is binding. (In general: In ITC the heat of successive injections is recorded.)
Experiment [5] can be described thus: ITC control titration of CsA with compound 1. The settings on record: syringe 1, cell CsA; n.s. = no signal of heat formation. In kind it is binding.
The target of the next experiment is Par14 (Homo sapiens, UniProt Q9Y237). Briefly: PPIase inhibition, Par14. In kind it is biochemical.
Experiment [6] has as its target T1, CypA. Briefly: protease-free PPIase assay, CypA. In kind it is biochemical. Conditions: 35 mM HEPES pH 7.8, 283 K, Suc-Ala-Ala-Pro-Phe-pNA 60 μM.

T1 sequence (P62937 whole entry): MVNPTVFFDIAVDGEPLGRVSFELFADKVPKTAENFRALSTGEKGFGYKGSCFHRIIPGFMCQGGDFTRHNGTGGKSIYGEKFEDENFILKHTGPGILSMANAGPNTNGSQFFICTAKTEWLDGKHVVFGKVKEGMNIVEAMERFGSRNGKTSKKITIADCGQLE
Chain of mouse (His)6-CypC (P30412 whole entry): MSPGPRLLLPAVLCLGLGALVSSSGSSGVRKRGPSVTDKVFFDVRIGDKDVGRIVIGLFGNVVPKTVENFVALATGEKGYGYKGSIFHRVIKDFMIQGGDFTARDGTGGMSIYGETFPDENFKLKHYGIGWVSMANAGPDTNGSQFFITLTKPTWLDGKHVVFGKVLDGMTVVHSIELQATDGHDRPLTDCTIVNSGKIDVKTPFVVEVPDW
Chain of Par14 (Q9Y237 whole entry): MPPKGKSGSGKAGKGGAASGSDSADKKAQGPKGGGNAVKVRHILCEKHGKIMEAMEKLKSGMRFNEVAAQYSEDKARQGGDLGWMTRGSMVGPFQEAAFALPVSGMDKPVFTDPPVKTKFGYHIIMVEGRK
Chain of Human CypB (P23284 34-216): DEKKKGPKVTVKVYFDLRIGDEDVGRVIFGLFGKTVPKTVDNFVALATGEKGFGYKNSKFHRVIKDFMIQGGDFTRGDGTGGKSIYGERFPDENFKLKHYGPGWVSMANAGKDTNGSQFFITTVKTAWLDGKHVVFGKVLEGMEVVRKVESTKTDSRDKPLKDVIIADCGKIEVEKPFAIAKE
Chain of FKBP12 (P62942 whole entry, species assumed): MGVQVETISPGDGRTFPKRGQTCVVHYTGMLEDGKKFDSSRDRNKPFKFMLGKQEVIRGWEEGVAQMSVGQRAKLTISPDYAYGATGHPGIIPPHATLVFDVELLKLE

Turning to `O=C(c1cc(-c2cc(F)cc([N+](=O)[O-])c2O)cc([N+](=O)[O-])c1O)C1CCc2ccccc21` (stereo not shown) [Compound 1], the Ki on mouse (His)6-CypC (CypC, 35 mM HEPES pH 7.8, 283 K, Suc-Ala-Ala-Pro-Phe-pNA 60 μM) was more than 100 µM; on FKBP12 it was 38 ± 8 µM. Moreover, the “response of PPIase activity of CypC” value at mouse (His)6-CypC (up to a concentration of 30 μM) is reported as “did not respond”. The “response of PPIase activity of CypB” value at Human CypB is given as “did not respond”. Moreover, the “effect on RANTES-induced cell migration” value in experiment [1] is “not impacted”. The “inhibition of CypA-induced chemotaxis” value in [2] is listed as “almost completely; also recorded: specifically inhibited”. Moreover, the “effect on CypB-induced chemotaxis” value in experiment [3] was “barely impacted; also recorded: not influenced”. On CypA [4] (competition ITC approach, calculated by eq. 2, 293 K), the “association constant KA” value is 44000 M⁻¹. Also, the “binding enthalpy ΔH” value at CypA [4] (competition ITC approach, calculated by eq. 3, 293 K) is -2.8 kcal/mol. Also, the dissociation constant Kd at CypA [4] (read-out: dissociation constant KD, ITC probe of CsA/compound 1 competition) came out at 22.6 µM. The KA entry in experiment [5] is “n.s”. In addition, the “influence on Par14” value on Par14 is “does not influence”.
Consider [O-(CF-NH(CH2)2NHC(O)CH2-)D-Ser]^8CsA, for which, at CypA [6], the Ki is 0.0024 ± 0.0003 µM.

The values are drawn from paper PMC2753677 (Biochemistry, 2009).
